Reference: ChEMBL document CHEMBL3797187, “Design, synthesis and biological evaluation of potent FAAH inhibitors” (Bioorg Med Chem Lett, 2016)

Assays:
[1] = Cytotoxicity against human HT-29 cells assessed as growth inhibition at 10 uM after 72 hrs by MTS assay relative to control; assay type: cell-based; details: read-out: GI
Summary of the method: (§1)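 Test compounds at 10 µM on human colorectal adenocarcinoma HT29 and human embryonic kidney HEK293 cells. Cell proliferation scored colorimetrically by MTS tetrazolium reduction to formazan (NADPH-dependent oxidoreductase activity as viable-cell readout). Reported as % inhibition at 10 µM.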

[2] = Cytotoxicity against human HEK293 cells assessed as growth inhibition at 10 uM after 72 hrs by MTS assay relative to control; assay type: cell-based; details: read-out: GI; summary of the method: as §1
[3] = biological target: T1, Fatty-acid amide hydrolase 1 (Homo sapiens) (UniProt O00519); test: Inhibition of human recombinant FAAH expressed in sf21 cells using AMC-AA as substrate at 10 uM preincubated for 15 mins followed by substrate addition measured after 2 hrs by spectrophotometric analysis relative to control
T1 sequence (whole entry): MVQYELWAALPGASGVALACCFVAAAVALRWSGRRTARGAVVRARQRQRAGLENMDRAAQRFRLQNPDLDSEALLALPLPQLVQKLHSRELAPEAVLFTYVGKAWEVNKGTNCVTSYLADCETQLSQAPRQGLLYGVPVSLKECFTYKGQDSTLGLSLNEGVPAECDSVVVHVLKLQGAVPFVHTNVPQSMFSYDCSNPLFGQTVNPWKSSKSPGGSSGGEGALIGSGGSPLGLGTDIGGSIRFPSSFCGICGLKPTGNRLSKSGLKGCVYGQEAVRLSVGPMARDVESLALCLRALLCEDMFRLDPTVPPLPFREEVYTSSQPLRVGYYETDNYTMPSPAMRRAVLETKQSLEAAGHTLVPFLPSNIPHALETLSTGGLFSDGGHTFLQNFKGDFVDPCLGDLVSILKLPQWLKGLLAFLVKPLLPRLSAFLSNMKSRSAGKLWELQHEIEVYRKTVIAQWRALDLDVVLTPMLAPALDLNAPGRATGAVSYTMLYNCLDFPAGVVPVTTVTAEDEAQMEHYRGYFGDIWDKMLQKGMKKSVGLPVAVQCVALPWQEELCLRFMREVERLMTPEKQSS
Summary of the method: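 Human recombinant FAAH expressed in SF21 cells, 4 U/mL, preincubated 15 min with compound at 37 °C in Tris buffer pH 9. Hydrolysis of the fluorogenic substrate AMC-arachidonamide then measured. Single-point screen at 10 µM as % inhibition. IC50 from concentration-response, mean ± SEM of three experiments performed in duplicate.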

[4] = biological target: T2, Fatty-acid amide hydrolase 1 (Homo sapiens, UniProt O00519); test: Inhibition of human recombinant FAAH expressed in sf21 cells using AMC-AA as substrate preincubated for 15 mins followed by substrate addition measured after 2 hrs by spectrophotometric analysis
T2 sequence (O00519 whole entry): T1 sequence (whole entry)
Summary of the method: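 Human recombinant FAAH expressed in SF21 cells, 4 U/mL, preincubated 15 min with compound at 37 °C in Tris buffer pH 9. Hydrolysis of the fluorogenic substrate AMC-arachidonamide then measured. IC50 from concentration-response, mean ± SEM of three experiments performed in duplicate.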

[5] = biological target: T1, Fatty-acid amide hydrolase 1 (Homo sapiens); test: Potency index, ratio of 5-(4-Pentyloxy-phenyl)-isoxazole-3-carboxylic acid adamantan-1-ylamide IC50 to compound IC50 for human recombinant FAAH expressed in sf21 cells

Row | Structure (SMILES) | inhibition at 72 h, 10 µM [1] [%] | inhibition at 72 h, 10 µM [2] [%] | inhibition [3] [%] | IC50 [4] [nM] | Ratio IC50 [5]
1 | CN1CCN(C(=O)c2ccc(-c3ccc(-c4cc(C(=O)NC56CC7CC(CC(C7)C5)C6)no4)cn3)cc2)CC1 | 0 | 3 | 10 |  | 
2 | COc1ccc(-c2ccc(-c3cc(C(=O)NC45CC6CC(CC(C6)C4)C5)no3)cc2)cc1 | 0 | 2 | 15 |  | 
3 | COc1cccc(-c2ccc(-c3cc(C(=O)NC45CC6CC(CC(C6)C4)C5)no3)cc2)c1 | 0 | 20 | 58 | 720 | 
4 | CC(=O)c1cccc(-c2ccc(-c3cc(C(=O)NC45CC6CC(CC(C6)C4)C5)no3)cn2)c1 | 0 | 18 | 22 |  | 
5 | CCCCCOc1ccc(-c2cc(C(=O)NC34CC5CC(CC(C5)C3)C4)no2)cc1 |  |  | 79 |  | 
6 | CC(=O)c1ccc(-c2ccc(-c3cc(C(=O)NC45CC6CC(CC(C6)C4)C5)no3)cn2)cc1 | 0 | 5 | 13 |  | 
7 | CN1CCN(C(=O)c2ccc(-c3ccc(-c4cc(C(=O)NC56CC7CC(CC(C7)C5)C6)no4)cc3)cc2)CC1 | 24 | 37 | 23 |  | 
8 | COc1ccccc1-c1ccc(-c2cc(C(=O)NC34CC5CC(CC(C5)C3)C4)no2)cc1 | 2 | 25 | 47 |  | 
9 | O=C(NC12CC3CC(CC(C3)C1)C2)c1cc(-c2ccc(-c3ccco3)cc2)on1 | 0 | 12 | 31 |  | 
10 | N#Cc1cccc(-c2ccc(-c3cc(C(=O)NC45CC6CC(CC(C6)C4)C5)no3)cc2)c1 | 0 | 0 | 64 | 240 | 2
11 | NC(=O)c1cccc(-c2ccc(-c3cc(C(=O)NC45CC6CC(CC(C6)C4)C5)no3)cc2)c1 | 0 | 3 | 11 |  | 
12 | O=C(NC12CC3CC(CC(C3)C1)C2)c1cc(-c2ccc(-c3ccncc3)cc2)on1 | 1 | 9 | 17 |  | 
13 | COc1cc(-c2ccc(-c3cc(C(=O)NC45CC6CC(CC(C6)C4)C5)no3)cc2)cc(OC)c1OC | 6 | 32 | 42 |  | 
14 | CC(=O)c1ccc(-c2ccc(-c3cc(C(=O)NC45CC6CC(CC(C6)C4)C5)no3)cc2)cc1 | 4 | 5 | 18 |  | 
15 | CC(=O)c1cccc(-c2ccc(-c3cc(C(=O)NC45CC6CC(CC(C6)C4)C5)no3)cc2)c1 | 1 | 16 | 56 | 590 | 
16 | CN1CCN(Cc2cccc(-c3ccc(-c4cc(C(=O)NC56CC7CC(CC(C7)C5)C6)no4)cc3)c2)CC1 | 97 | 93 | 63 | 1130 | 

Row | Structure (SMILES) | inhibition at 72 h, 10 µM [1] [%] | inhibition at 72 h, 10 µM [2] [%] | inhibition [3] [%] | IC50 [4] [nM] | Ratio IC50 [5]
17 | O=C(NC12CC3CC(CC(C3)C1)C2)c1cc(-c2ccc(-c3ccc(C(=O)N4CCOCC4)cc3)nc2)on1 | 0 | 10 | 12 |  | 
18 | CN1CCN(C(=O)c2cccc(-c3ccc(-c4cc(C(=O)NC56CC7CC(CC(C7)C5)C6)no4)cc3)c2)CC1 | 55 | 47 | 44 |  | 
19 | NC(=O)c1cccc(-c2cccc(OC(=O)NC3CCCCC3)c2)c1 [URB-597] | 0 | 0 | 98 |  | 
20 | O=C(NC12CC3CC(CC(C3)C1)C2)c1cc(-c2ccc(-c3cnc4ccccc4c3)cc2)on1 | 0 | 24 | 22 |  | 
21 | O=C(NC12CC3CC(CC(C3)C1)C2)c1cc(-c2ccc(-c3cccc(C(=O)N4CCOCC4)c3)cc2)on1 | 10 | 54 | 49 |  | 
22 | O=C(NC12CC3CC(CC(C3)C1)C2)c1cc(-c2ccc(-c3ccncc3)nc2)on1 | 0 | 1 | 23 |  | 
23 | O=C(NC12CC3CC(CC(C3)C1)C2)c1cc(-c2ccc(-c3ccc4c(c3)OCO4)cc2)on1 | 0 | 9 | 18 |  | 
24 | O=C(NC12CC3CC(CC(C3)C1)C2)c1cc(-c2ccc(-c3ccc(CN4CCOCC4)cc3)cc2)on1 | 0 | 20 | 16 |  | 
25 | CN1CCN(Cc2ccc(-c3ccc(-c4cc(C(=O)NC56CC7CC(CC(C7)C5)C6)no4)cc3)cc2)CC1 | 90 | 89 | 41 |  | 
26 | O=C(NC12CC3CC(CC(C3)C1)C2)c1cc(-c2ccc(-c3ccc(C(=O)N4CCOCC4)cc3)cc2)on1 | 0 | 23 | 24 |  | 
27 | O=C(NC12CC3CC(CC(C3)C1)C2)c1cc(-c2ccc(-c3ccccc3)nc2)on1 | 0 | 14 | 23 |  | 
28 | O=C(NC12CC3CC(CC(C3)C1)C2)c1cc(-c2ccc(-c3cccc(CN4CCOCC4)c3)cc2)on1 | 0 | 38 | 69 | 830 | 
29 | COc1ccc(-c2ccc(-c3cc(C(=O)NC45CC6CC(CC(C6)C4)C5)no3)cc2)cc1OC | 7 | 29 | 14 |  | 
30 | NC(=O)c1cccc(-c2ccc(-c3cc(C(=O)NC45CC6CC(CC(C6)C4)C5)no3)cn2)c1 | 14 | 1 | 20 |  | 
31 | NC(=O)c1ccc(-c2ccc(-c3cc(C(=O)NC45CC6CC(CC(C6)C4)C5)no3)cc2)cc1 | 0 | 4 | 10 |  | 
